Assay results published in ChEMBL document CHEMBL4184319, “Fluorescent-Labeled Selective Adenosine A2B Receptor Antagonist Enables Competition Binding Assay by Flow Cytometry” (J Med Chem, 2018).

Tests used:
Adenosine receptor A1 [1] = target: T1, Adenosine receptor A1 (Rattus norvegicus, UniProt P25099); test: Displacement of [3H]CCPA from adenosine A1 receptor in rat brain cortical membranes after 90 mins by liquid scintillation counting method; format: cell membranes
T1 sequence (P25099 whole entry): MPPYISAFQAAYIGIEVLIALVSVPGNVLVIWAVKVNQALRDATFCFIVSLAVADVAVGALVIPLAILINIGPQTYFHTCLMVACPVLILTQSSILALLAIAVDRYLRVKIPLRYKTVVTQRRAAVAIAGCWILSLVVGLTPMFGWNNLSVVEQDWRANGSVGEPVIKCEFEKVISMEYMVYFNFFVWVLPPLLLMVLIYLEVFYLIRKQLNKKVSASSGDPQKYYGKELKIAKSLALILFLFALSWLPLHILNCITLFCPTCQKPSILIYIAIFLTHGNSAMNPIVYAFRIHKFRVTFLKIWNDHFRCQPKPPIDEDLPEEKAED
Summary of the method: (§1)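 [³H]CCPA (1 nM) used with rat brain cortical or human A1-CHO membranes, 90 min at rt. Membranes pre-incubated 10-15 min with ADA 0.12 IU/mL. Nonspecific binding defined with 10 µM CADO. Compounds dissolved in DMSO, 2.5 % final. Filtration on GF/B filters with ice-cold Tris-HCl washes, then scintillation counting. Curves used 6-7 concentrations spanning 3 log units. At least three experiments, in duplicate (human) or triplicate (rat).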

Adenosine receptor A2a [2] = target: Adenosine receptor A2a (Rattus norvegicus, UniProt P30543); test: Displacement of [3H]MSX-2 from adenosine A2A receptor in rat brain striatal membranes after 30 mins by liquid scintillation counting method; format: cell membranes, Striatum, Membrane
Summary of the method: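 [³H]MSX-2 (1 nM) used with rat striatal or human A2A-HEK membranes, 30 min at rt. Membranes pre-incubated 10-15 min with ADA 0.12 IU/mL. DMSO 2.5 % final. GF/B filtration, then scintillation counting. Curves used 6-7 concentrations over 3 log units. At least three experiments, in duplicate (human) or triplicate (rat).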

Adenosine receptor A2b [3] = target: T2, Adenosine receptor A2b (Homo sapiens, UniProt P29275); test: Displacement of [3H]PSB-603 from recombinant human adenosine A2B receptor expressed in CHO cell membranes after 75 mins by liquid scintillation counting method
T2 sequence (P29275 whole entry): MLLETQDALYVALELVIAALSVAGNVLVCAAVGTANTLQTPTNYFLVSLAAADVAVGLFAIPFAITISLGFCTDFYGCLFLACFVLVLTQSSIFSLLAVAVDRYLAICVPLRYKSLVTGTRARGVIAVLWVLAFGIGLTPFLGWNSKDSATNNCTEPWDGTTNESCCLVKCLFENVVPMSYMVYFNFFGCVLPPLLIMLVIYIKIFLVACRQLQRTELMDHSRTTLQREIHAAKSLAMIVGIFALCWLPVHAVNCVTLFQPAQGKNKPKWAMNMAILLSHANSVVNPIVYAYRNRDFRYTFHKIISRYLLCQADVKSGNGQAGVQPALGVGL
Summary of the method: (§2)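 [³H]PSB-603 (0.3 nM) used with CHO membranes expressing human, mouse or rat A2BAR, 75 min at rt. Membranes pre-incubated 10-15 min with ADA 0.12 IU/mL. Nonspecific binding defined with 10 µM DPCPX. DMSO 2.5 % final. Filtration on GF/B with ice-cold 50 mM Tris-HCl pH 7.4 containing 0.1 % BSA, then scintillation counting. Curves used 6-7 concentrations over 3 log units. At least three experiments.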

Adenosine receptor A3 = target: T3, Adenosine receptor A3 (Homo sapiens, UniProt P0DMS8); test: Displacement of [3H]PSB-11 from recombinant human adenosine A3 receptor expressed in CHO cell membranes after 45 mins by liquid scintillation counting method
T3 sequence (P0DMS8 whole entry): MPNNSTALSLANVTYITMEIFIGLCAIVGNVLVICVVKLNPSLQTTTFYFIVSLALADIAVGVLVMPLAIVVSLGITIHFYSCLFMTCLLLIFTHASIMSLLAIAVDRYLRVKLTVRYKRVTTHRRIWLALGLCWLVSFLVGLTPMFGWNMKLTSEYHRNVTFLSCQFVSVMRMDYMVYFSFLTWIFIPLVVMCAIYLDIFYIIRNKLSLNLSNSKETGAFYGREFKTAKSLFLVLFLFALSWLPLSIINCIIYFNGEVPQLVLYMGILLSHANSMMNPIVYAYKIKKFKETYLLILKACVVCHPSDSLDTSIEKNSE
Summary of the method: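 Human A3-CHO membranes incubated with [³H]PSB-11 (1 nM) for 45 min at rt, after 10-15 min pre-incubation with ADA 0.12 IU/mL. Nonspecific binding defined with 100 µM R-PIA. DMSO 2.5 % final. GF/B filtration, then scintillation counting. Curves used 6-7 concentrations over 3 log units. At least three experiments in duplicate.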

[4] = Selectivity ratio of Ki for adenosine A2A receptor in rat brain striatal membranes to Ki for recombinant human adenosine A2B receptor expressed in CHO cell membranes; format: cell-based
Adenosine receptor A1 [5] = target: T4, Adenosine receptor A1 (Homo sapiens, UniProt P30542); test: Displacement of [3H]CCPA from recombinant human adenosine A1 receptor expressed in CHO cell membranes after 90 mins by liquid scintillation counting method; summary of the method: as §1
T4 sequence (P30542 whole entry): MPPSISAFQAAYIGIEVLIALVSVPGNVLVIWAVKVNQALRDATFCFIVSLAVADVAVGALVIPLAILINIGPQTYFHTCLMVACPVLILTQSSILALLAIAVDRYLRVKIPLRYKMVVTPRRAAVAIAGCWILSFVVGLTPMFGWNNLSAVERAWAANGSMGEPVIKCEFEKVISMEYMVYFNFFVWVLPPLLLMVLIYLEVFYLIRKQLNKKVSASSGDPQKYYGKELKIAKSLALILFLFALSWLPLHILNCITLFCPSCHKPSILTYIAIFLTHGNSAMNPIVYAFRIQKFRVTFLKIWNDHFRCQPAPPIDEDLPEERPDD

Adenosine receptor A2a [6] = target: Adenosine receptor A2a (Homo sapiens, UniProt P29274); test: Displacement of [3H]MSX-2 from recombinant human adenosine A2A receptor expressed in HEK cell membranes after 30 mins by liquid scintillation counting method
Summary of the method: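 [³H]MSX-2 (1 nM) used with rat striatal or human A2A-HEK membranes, 30 min at rt. Membranes pre-incubated 10-15 min with ADA 0.12 IU/mL. Nonspecific binding defined with 10 µM CGS15943. DMSO 2.5 % final. GF/B filtration, then scintillation counting. Curves used 6-7 concentrations over 3 log units. At least three experiments, in duplicate (human) or triplicate (rat).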

Homo sapiens [7] = species: Homo sapiens; test: Selectivity ratio of Ki for recombinant human adenosine A2A receptor expressed in HEK cell membranes to Ki for recombinant human adenosine A2B receptor expressed in CHO cell membranes; format: cell-based
Adenosine receptor A2b [8] = target: T5, Adenosine receptor A2b (Mus musculus, UniProt Q60614); test: Displacement of [3H]PSB-603 from recombinant mouse adenosine A2B receptor expressed in CHO cell membranes after 75 mins by liquid scintillation counting method; summary of the method: as §2
T5 sequence (Q60614 whole entry): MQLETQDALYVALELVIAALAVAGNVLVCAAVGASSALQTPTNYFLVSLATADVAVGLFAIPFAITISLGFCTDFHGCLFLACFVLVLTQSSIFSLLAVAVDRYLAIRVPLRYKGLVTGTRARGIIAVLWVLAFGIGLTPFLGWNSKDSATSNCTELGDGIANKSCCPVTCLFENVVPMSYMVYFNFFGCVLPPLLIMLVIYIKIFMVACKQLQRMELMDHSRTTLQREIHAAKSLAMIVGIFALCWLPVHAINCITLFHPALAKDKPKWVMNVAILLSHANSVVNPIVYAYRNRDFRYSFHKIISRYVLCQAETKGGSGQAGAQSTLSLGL

Adenosine receptor A2b [9] = target: T2, Adenosine receptor A2b; test: Displacement of PSB-12105 from recombinant human adenosine A2B receptor expressed in CHO cell membranes preincubated for 30 mins followed by PSB-12105 addition measured after 20 mins by flow cytometric method; format: cell-based
Summary of the method: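 Live CHO-hA2B cells were pre-treated with ADA (2 U/mL, 2 h, 37°C), detached with 5 mM EDTA, and resuspended in HBSS with 2 U/mL ADA at 2.5×10^5 cells/well in 96-well format. Antagonists pre-incubated 30 min at 37°C, then fluorescent ligand (100 nM) added for 20 min at 37°C. 3-5 independent experiments in duplicate.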

Homo sapiens [10] = species: Homo sapiens; test: Selectivity ratio of Ki for recombinant human adenosine A3 receptor expressed in CHO cell membranes to Ki for recombinant human adenosine A2B receptor expressed in CHO cell membranes; format: cell-based
Adenosine receptor A2b [11] = target: T2, Adenosine receptor A2b; test: Antagonist activity at recombinant human adenosine A2B receptor expressed in CHO cell membranes assessed as inhibition of NECA-induced cAMP accumulation preincubated for 1 hr followed by NECA induction measured after 5 mins in presence of [3H]cAMP and bovine cAMP-binding protein by liquid scintillation counting method; format: functional
Summary of the method: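 CHO cells stably expressing human A2BAR, pre-incubated with antagonist dilutions for 1 h at 37°C, then stimulated with NECA (10 µM final) for 5 min at 37°C. Reaction stopped with hot (90 °C) lysis solution (4 mM EDTA, 0.01 % Triton X100). cAMP quantified by radioactive competition with [³H]cAMP and bovine adrenal cAMP-binding protein. Response expressed as % of NECA response without antagonist. Means ± SEM, three independent experiments in duplicate.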

Adenosine receptor A1 [12] = target: T1, Adenosine receptor A1; test: Displacement of [3H]-ADAC from adenosine A1 receptor in rat cerebral cortex membranes after 120 mins by filter binding method; format: cell membranes, Membrane
Adenosine receptor A1 [13] = target: T4, Adenosine receptor A1; test: Displacement of [3H]DPCPX from recombinant human adenosine A1 receptor expressed in CHO cell membranes after 60 mins by scintillation counting method
[14] = target: T6, Adenosine receptor A1 (Homo sapiens) (UniProt P30542); test: Antagonist activity at recombinant human adenosine A1 receptor expressed in CHO cell membranes assessed as inhibition of NECA-induced cAMP accumulation; format: functional, cell-based
T6 sequence (whole entry): T4 sequence (P30542 whole entry)

Adenosine receptor A2a (Rattus norvegicus, UniProt P30543), sequence (P30543 whole entry): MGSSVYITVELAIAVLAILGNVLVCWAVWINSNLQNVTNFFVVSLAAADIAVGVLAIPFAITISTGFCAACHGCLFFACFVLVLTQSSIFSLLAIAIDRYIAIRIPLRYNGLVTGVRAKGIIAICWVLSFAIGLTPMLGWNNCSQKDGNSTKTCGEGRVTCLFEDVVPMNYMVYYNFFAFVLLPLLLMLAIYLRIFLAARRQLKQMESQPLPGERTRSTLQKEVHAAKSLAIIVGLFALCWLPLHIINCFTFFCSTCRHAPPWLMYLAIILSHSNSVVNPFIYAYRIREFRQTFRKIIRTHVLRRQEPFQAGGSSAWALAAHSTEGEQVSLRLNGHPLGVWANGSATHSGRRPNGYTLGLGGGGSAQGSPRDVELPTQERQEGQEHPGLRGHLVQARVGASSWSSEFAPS
Adenosine receptor A2a (Homo sapiens, UniProt P29274), sequence (P29274 whole entry): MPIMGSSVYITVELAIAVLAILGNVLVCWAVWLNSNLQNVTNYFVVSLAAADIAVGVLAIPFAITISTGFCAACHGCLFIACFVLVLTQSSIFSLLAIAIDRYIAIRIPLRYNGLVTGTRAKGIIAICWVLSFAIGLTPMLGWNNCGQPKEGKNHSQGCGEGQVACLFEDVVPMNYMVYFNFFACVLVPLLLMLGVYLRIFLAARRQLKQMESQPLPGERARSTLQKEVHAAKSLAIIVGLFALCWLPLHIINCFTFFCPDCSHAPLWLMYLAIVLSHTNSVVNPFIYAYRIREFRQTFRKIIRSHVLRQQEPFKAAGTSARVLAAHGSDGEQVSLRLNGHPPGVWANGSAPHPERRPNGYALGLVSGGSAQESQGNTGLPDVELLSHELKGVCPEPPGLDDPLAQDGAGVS

Row | SMILES | Ki (Adenosine receptor A1 [1]) [nM] | Ki (Adenosine receptor A2a [2]) [nM] | Ki (Adenosine receptor A2b [3]) [nM] | Ki (Adenosine receptor A3) [nM] | Ratio Ki [4] | further results
1 | CCCn1c(=O)[nH]c2nc(-c3ccc(OCC(=O)NCCCCc4ccccc4)cc3)[nH]c2c1=O | 29.6 | 498 | 3.3 | 1410 | > 150 | –
2 | CCCn1c(=O)[nH]c2nc(-c3ccc(OCC(=O)NCCCCCCCCCCC4=C5C(C)=CC(C)=[N+]5[B-](F)(F)n5c(C)cc(C)c54)cc3)[nH]c2c1=O | 227 | > 10000 | 7.82 | ≥ 10000 | > 150 | Ki (Adenosine receptor A1 [5]): > 10000 nM; Ki (Adenosine receptor A2a [6]): 1600 nM; Ratio Ki (Homo sapiens [7]): > 150
3 | Cn1c(=O)c2c(ncn2C)n(C)c1=O [CAFFEINE] | – | – | – | – | – | Ki (Adenosine receptor A2b [8]): 23000 nM
4 | CCCN1C(=O)N=C2N=C(c3ccc(S(=O)(=O)N4CCN(Cc5ccccc5)CC4)cc3)N=C2C1=O | – | – | – | – | – | IC50 (Adenosine receptor A2b [9]): 23.5 nM
5 | CCCn1c(=O)[nH]c2nc(-c3ccc(OCC(=O)NCc4ccccc4)cc3)[nH]c2c1=O | 27.2 | > 10000 | 7 | 266 | > 150 | Ratio Ki (Homo sapiens [10]): 38; IC50 (Adenosine receptor A2b [11]): 135 nM
6 | O=C(Cc1ccc(NC(=O)Cc2ccc(Nc3ncnc4c3ncn4[C@@H]3O[C@H](CO)[C@@H](O)[C@H]3O)cc2)cc1)NCCNc1ccc([N+](=O)[O-])c2nonc12 | – | – | – | – | – | Ki (Adenosine receptor A1 [12]): 4.3 nM
7 | CCCn1c(=O)[nH]c2nc(-c3ccc(OCC(=O)NCCCc4ccccc4)cc3)[nH]c2c1=O | 35.3 | > 10000 | 27.9 | 2990 | > 150 | IC50 (Adenosine receptor A2b [11]): 174 nM
8 | CCCn1c(=O)c2[nH]c(-c3ccc(OCC(=O)NCCNC(=O)CCCCCNC(=O)COc4ccc(/C=C/C5=[N+]6C(=Cc7ccc(-c8cccs8)n7[B-]6(F)F)C=C5)cc4)cc3)nc2n(CCC)c1=O | – | – | – | – | – | Kd (Adenosine receptor A1 [13]): 151 nM; Kb [14]: 209 nM
9 | CCCN1C(=O)N=C2N=C(c3ccc(S(=O)(=O)N4CCN(Cc5ccc(Cl)cc5)CC4)cc3)N=C2C1=O | – | – | – | – | – | IC50 (Adenosine receptor A2b [9]): 1.06 nM
10 | CCCn1c(=O)[nH]c2nc(-c3ccc(OCC(=O)NCCCCC4=C5C(C)=CC(C)=[N+]5[B-](F)(F)n5c(C)cc(C)c54)cc3)[nH]c2c1=O | 178 | 1570 | 24.4 | 719 | 64 | –
11 | O=C(Cc1ccc(NC(=O)Cc2ccc(Nc3ncnc4c3ncn4[C@@H]3O[C@H](CO)[C@@H](O)[C@H]3O)cc2)cc1)NCCNC(=S)Nc1ccc(-c2c3ccc(=O)cc-3oc3cc(O)ccc23)c(C(=O)O)c1 | – | – | – | – | – | Ki (Adenosine receptor A1 [12]): 7.1 nM
12 | CCCn1c(=O)[nH]c2nc(-c3ccc(OCC(=O)NCCc4ccccc4)cc3)[nH]c2c1=O | 7.85 | > 10000 | 7.45 | > 10000 | > 150 | IC50 (Adenosine receptor A2b [11]): 141 nM
13 | CCCn1c(=O)[nH]c2nc(-c3ccc(OCC(=O)NCCCCCC4=C5C(C)=CC(C)=[N+]5[B-](F)(F)n5c(C)cc(C)c54)cc3)[nH]c2c1=O | 77.9 | 477 | 5.9 | 4550 | 81 | Ki (Adenosine receptor A1 [5]): 714 nM; Ki (Adenosine receptor A2a [6]): 58.7 nM; Ratio Ki (Homo sapiens [7]): 9.9
14 | CCCn1c(=O)[nH]c2nc(-c3ccc(OCC(=O)NCCCC4=C5C(C)=CC(C)=[N+]5[B-](F)(F)n5c(C)cc(C)c54)cc3)[nH]c2c1=O | 168 | 2150 | 11.6 | 904 | > 150 | –
